Screens deposited in PubChem by Johns Hopkins Ion Channel Center.
The list is not random: actives were taken first. Their share in the collection is about 3.5%.
MrgX1 allo act = human MrgX1 positive allosteric modulation, primary screen. MrgX1-HEK293, Fluo-4 calcium flux, FDSS; stronger effect = higher value. 310,000 compounds, 0.63% hits. B-score at 10 µM. AID 588675. Q96LB2;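 active = plate-corrected calcium response at least 3 library SD above typical, normal starting fluorescence, not activating the receptor alone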;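 note: compound read alongside a low EC10 to EC30 dose of BAM8-22 agonist; peak minus trough fluorescence over baseline measured at the second addition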
Target sequence (Q96LB2 whole entry, looked up): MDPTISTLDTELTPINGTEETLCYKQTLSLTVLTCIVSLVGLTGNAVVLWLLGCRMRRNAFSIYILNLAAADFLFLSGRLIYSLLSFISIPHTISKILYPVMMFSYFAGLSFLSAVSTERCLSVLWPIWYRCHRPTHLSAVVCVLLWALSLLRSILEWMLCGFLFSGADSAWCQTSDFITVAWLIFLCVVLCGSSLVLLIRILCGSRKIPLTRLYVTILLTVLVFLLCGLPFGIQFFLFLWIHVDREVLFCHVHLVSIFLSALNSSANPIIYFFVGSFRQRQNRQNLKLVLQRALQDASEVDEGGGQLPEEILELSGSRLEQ
MrgX1 antag = human MrgX1 receptor antagonism, primary screen; Q96LB2; MRGX1-HEK293 calcium flux, Fluo-4, BAM8-22 antagonism; stronger effect = lower value; B-score at 10 µM; 310,000 compounds, 1.3% hits;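 active = calcium-response B-score plate-corrected more than 3 library SD below zero, starting fluorescence within 5 deviations, no agonist response on first addition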;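 note: peak minus trough fluorescence over baseline after final BAM8-22 challenge near maximal dose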
MrgX1 ag = activates human MrgX1 receptor signaling. Q96LB2. 310,000 compounds, 0.44% hits. MrgX1-HEK293 cells, Fluo-4 calcium fluorescence, agonist mode; stronger effect = higher value. B-score at 10 µM;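 active = calcium response B-score plate-corrected fluorescence ratio at least 3 library SD, with starting fluorescence B-score inside 5 SD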
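System – MrgX1-expressing HEK293 cells · Incubation – cells plated overnight, dye loaded 0.5 h 37 °C, 0.5 h room temperature · Technique – kinetic Fluo-4 NW fluorescence of intracellular calcium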
RGS4 inh = human RGS4 inhibition | 310,000 compounds, 0.45% hits | P49798 | AID 463165 | HEK293 M3R/RGS4 inducible, Fluo-4 calcium flux; stronger effect = higher value; triggered by carbachol at its EC20 | B-score at 10 µM;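 active = B-score, a plate-corrected calcium signal, over three deviations above library mean, with baseline fluorescence within five deviations of library mean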;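 note: RGS4 expression induced by doxycycline in cells with stable M3 receptor; B-score is computed from the integrated fluorescence ratio over baseline after carbachol; higher B-score means a larger calcium signal and so more RGS4 inhibition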
Target sequence (P49798 whole entry, looked up): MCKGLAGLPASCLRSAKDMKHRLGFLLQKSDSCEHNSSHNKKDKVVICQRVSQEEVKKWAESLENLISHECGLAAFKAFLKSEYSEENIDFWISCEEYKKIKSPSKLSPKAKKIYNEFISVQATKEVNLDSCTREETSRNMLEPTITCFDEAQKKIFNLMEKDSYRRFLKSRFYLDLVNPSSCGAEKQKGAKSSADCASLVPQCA
RGS4 act = RGS4 potentiation or activation. HEK293 M3R/inducible RGS4, carbachol calcium flux Fluo4; stronger effect = lower value. B-score at 10 µM. 310,000 compounds, 0.92% hits;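 active = B-score of the integrated calcium signal more than 4 SD below the library mean, with starting fluorescence not abnormally high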;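 note: negative B-score means reduced calcium response which marks RGS4 activation or potentiation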
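Also added: carbachol at ECmax as muscarinic agonist stimulus; Assay system: HEK293 cells with stable M3R and inducible RGS4; Timing: overnight RGS4 induction, 30 min dye load 37 °C, 20 min compound RT; Measured by: Fluo4-AM (2 µM) calcium-flux fluorescence, kinetic read.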
Starred values were filed as active, the others as inactive; i = inactive; . = no result given.

SMILES | MrgX1 allo act | MrgX1 antag | MrgX1 ag | RGS4 inh | RGS4 act
Cc1c(NC(=O)C2(c3ccccc3)CCOCC2)c(=O)n(-c2ccccc2)n1C | 6.7* | i | i | i | i
CCCCn1c(=O)nc2n(-c3ccccc3)c3ccccc3cc-2c1=O | i | i | i | i | -9.7*
CCC1CCCCN1CCCNC(=O)c1ccc2c(c1)N(Cc1c(F)cccc1Cl)C(=O)CS2 (stereo unspecified) | i | i | i | i | -8.2*
COc1ccc(C/C(N)=N/O)cc1 | i | -8.3* | i | i | i
Cc1ccccc1NC(=S)N(Cc1cccnc1)Cc1ccccc1Cl | i | i | i | i | i
O=C(O)c1cc(-c2ccc(Cl)cc2)n(-c2cccc(Cl)c2)n1 | i | i | i | i | i
Cn1c(N)c(C(=O)COC(=O)COc2ccc3ccccc3c2)c(=O)n(C)c1=O | i | i | i | i | i
O=C1CCC(C(=O)N2CCC(CO)(Cc3ccc(Cl)cc3)CC2)=NN1 | i | i | i | i | i
O=C(CCl)c1cc2c3c(c1)CC(=O)N3CCC2 | i | i | 27* | 17* | i
O=C(NCCc1ccccc1)c1cnc2n(c1=O)CCS2 | i | i | i | i | i
CCOc1ccc(NC(=O)CSc2nnc(-c3ccncc3)n2CC2CCCO2)cc1 (stereo unspecified) | i | -6.7* | i | i | i
Cc1cc(Br)ccc1NC(=O)CN(C)C(=O)COc1cccc2c1OC(C)(C)C2 | i | i | i | i | i
COc1ccc(NC(=O)CS(=O)(=O)c2ccccc2Cl)cc1 | i | i | i | i | i
O=c1cc(-c2ccccc2)c2c(O)cc(O)cc2o1 | i | i | 29* | i | i
CCOc1ccc(C2C(C#N)=C(N)SC(N)=C2C#N)cc1OCC | i | i | i | i | i
O=C(COC(=O)c1ccc(-c2ccc([N+](=O)[O-])cc2)o1)NC(=O)NC1CCCCC1 | i | i | i | i | -7*
Cc1cc(OCC(=O)NCc2ccccn2)c2c(C)c(Cc3ccccc3)c(=O)oc2c1 | i | i | i | i | i
CCCc1ccc(OCc2ccc(C(=O)NN)o2)c(OC)c1 | i | -5.3* | i | i | i
COC(=O)c1sc(NC(=O)c2ccc(C)o2)nc1C | i | i | i | i | i
CC1CC(C)CN(S(=O)(=O)c2ccc3c(c2)CCN3C(=O)C2CC2)C1 (stereo unspecified) | i | i | i | i | i
O=C(NNC(=S)NC(=O)c1ccc(Br)cc1)c1ccc([N+](=O)[O-])cc1 | i | i | i | i | i
CC(=O)C1C(c2ccc([N+](=O)[O-])cc2)c2c(noc2C)CC1(C)O (stereo unspecified) | i | i | i | i | -8.5*
Oc1ccc(COCc2ccccc2)c2cccnc12 | i | -5.6* | i | i | i
CSC1=C(C#N)C(c2ccccc2Cl)C2=C(N1)c1ccccc1C2=O (stereo unspecified) | i | i | 32* | i | i
C[C@H](O)[C@H](O)[C@H]1CNc2nc(N)[nH]c(=O)c2N1 | i | -5.4* | i | i | i
SMILES | MrgX1 allo act | MrgX1 antag | MrgX1 ag | RGS4 inh | RGS4 act
COc1cc(C(=O)NC2CCCc3ccccc32)ccc1OCC(=O)Nc1ccc(F)cc1 (stereo unspecified) | i | i | i | i | i
COc1ccc(CCNC(=O)C2CCC(=O)N(CC3CCCCC3)C2)cc1 (stereo unspecified) | . | . | . | i | -7.1*
CCNc1ccc(Br)cc(C(=O)/C=C/c2ccccc2Cl)c1=O | i | -6* | i | i | i
CN1c2cccc3cccc(c23)N(C)C1c1cccs1 | i | i | i | i | i
O=C(O)C[C@H](O)C[C@H](O)/C=C/c1c(C2CC2)nc2ccccc2c1-c1ccc(F)cc1 | . | . | . | i | -7*
N#CC1=C(N)Oc2cc(O)ccc2C1c1ccccc1 (stereo unspecified) | i | i | i | i | i
COc1ccc(C(CC(=O)NC(C)c2ccc(-c3ccccc3)cc2)NC(C)=O)cc1 (stereo unspecified) | i | i | i | i | i
Cc1ccc(-c2cc(C(=O)Nc3ccccc3C)c3ccccc3n2)o1 | i | -4.8* | i | i | i
COc1ccc(CNC(=O)C(=O)NCC2OCCN2S(=O)(=O)c2ccc(OC)cc2)cc1 (stereo unspecified) | i | i | i | i | i
COc1ccc(Cc2nc3ccc(C(=O)N4C[C@@H](C)O[C@@H](C)C4)cc3o2)cc1OC | i | i | i | i | i
CC1=NN(C(N)=S)C(=O)C1N=Nc1ccccc1C(=O)O (stereo unspecified) | i | i | i | i | i
CC(C)C1OC2c3cccc4cccc(c34)C2N1c1ccccc1 (stereo unspecified) | i | i | 39* | i | i
CC(C)CNC(=O)/C(C#N)=C1\N=C(NC(=O)c2ccco2)c2ccccc21 | i | -4.8* | i | i | i
COc1ccc(-c2nc(CN3CCN(C(=O)c4ccco4)CC3)c(C)o2)c(F)c1 | i | i | i | i | i
CN1/C(=C/c2cccc[n+]2C)Sc2ccccc21 | i | i | i | i | -7.5*
COc1cccc2sc(Nc3nc(-c4ccccn4)cs3)nc12 | 7.8* | i | i | i | -8.7*
CN1CCc2c(sc3c2C(=O)NC(c2ccco2)N3)C1 (stereo unspecified) | i | i | 27* | i | i
Cc1ccc2cc3c(nc2c1)OCC3 | i | i | i | i | i
c1ccc(-c2nc(N3CCN(c4ccccc4)CC3)nc(-n3ccnc3)n2)cc1 | i | i | i | i | i
N#Cc1cc(-c2ccccc2)nc(N2CCNCC2)n1 | i | i | i | i | i
Cc1ccccc1OCc1nnc(SCC(=O)Nc2ccc(N3CCOCC3)cc2)n1C | i | i | i | i | i
